Experimental data reported in ChEMBL document CHEMBL5724801, “EUbOPEN Chemogenomics Library - Multiplex” (2024).
“And” between values parts separate entries of the source, which are not always exact repeats. Equal values may be shown once.

System: U2OS
Experiment: Multiplex assay against U2OS
Type: toxicity, cell-based
Details: human
Procedure, shortened: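 Hoechst33342, BioTracker Green Microtubule Cytoskeleton Dye, MitoTracker Red and Annexin V Alexa Fluor 680 were added to live cells at seeding, and imaging on a CQ1 microscope at 37°C and 5% CO2 followed compound addition. Gating by CellPathfinder machine learning separated cells into Hoechst high-intensity objects or normal cells, then normal cells into healthy, pyknosed or fragmented nuclei, then pyknosed cells into mitotic or apoptotic. Per cents of healthy-nucleus cells are reported for the tubulin, mitochondrial-mass and membrane-permeability phenotypes.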

[1] = 12 h, 1 µM, compound concentration 1 uM
[2] = 12 h, 10 µM, compound concentration 10 uM
[3] = 24 h, 1 µM, compound concentration 1 uM
[4] = 24 h, 10 µM, compound concentration 10 uM
[5] = 48 h, 1 µM, compound concentration 1 uM
[6] = 48 h, 10 µM, compound concentration 10 uM

## O=c1cccc2n1C[C@@H]1CNC[C@H]2C1 [CYTISINICLINE]
[1]
  Population Apoptotic (%): 31.43% and 36.84%
  Population Fragmented Nuclei (%): 0.94% and 1.67%
  Population Healthy Nuclei (%): 90.87% and 87.78%
  Population Hoechst High Intensity Objects (%): 0%
  Population Membrane Permeable-Phenotype (%): 1.29% and 1.9%
  Population Mitochondria Different-Phenotype (%): 0% and 5.06%
  Population Mitotic Cells (%): 68.57% and 63.16%
  Population Normal (%): 100%
  Population Pyknosed Nuclei (%): 8.2% and 10.56%
  Population Tubulin-Different-Phenotype (%): 1.29% and 0%
  Total Cell Count: 427 and 180
[2]
  Population Apoptotic (%): 50%
  Population Fragmented Nuclei (%): 0.98% and 7.59%
  Population Healthy Nuclei (%): 90.71% and 82.28%
  Population Hoechst High Intensity Objects (%): 0%
  Population Membrane Permeable-Phenotype (%): 1.35% and 0.77%
  Population Mitochondria Different-Phenotype (%): 0% and 6.92%
  Population Mitotic Cells (%): 50%
  Population Normal (%): 100%
  Population Pyknosed Nuclei (%): 8.31% and 10.13%
  Population Tubulin-Different-Phenotype (%): 1.62% and 1.54%
  Total Cell Count: 409 and 158
[3]
  Population Apoptotic (%): 30.23% and 40%
  Population Fragmented Nuclei (%): 2.82% and 2.92%
  Population Healthy Nuclei (%): 89.59% and 86.67%
  Population Hoechst High Intensity Objects (%): 0%
  Population Membrane Permeable-Phenotype (%): 1.18% and 2.4%
  Population Mitochondria Different-Phenotype (%): 0% and 2.4%
  Population Mitotic Cells (%): 69.77% and 60%
  Population Normal (%): 100%
  Population Pyknosed Nuclei (%): 7.58% and 10.42%
  Population Tubulin-Different-Phenotype (%): 0.59% and 0.96%
  Total Cell Count: 567 and 240
[4]
  Population Apoptotic (%): 32.61% and 45%
  Population Fragmented Nuclei (%): 0.88% and 4.81%
  Population Healthy Nuclei (%): 91.01% and 85.58%
  Population Hoechst High Intensity Objects (%): 0.18% and 0%
  Population Membrane Permeable-Phenotype (%): 0.97% and 1.69%
  Population Mitochondria Different-Phenotype (%): 0% and 3.37%
  Population Mitotic Cells (%): 67.39% and 55%
  Population Normal (%): 99.82% and 100%
  Population Pyknosed Nuclei (%): 8.11% and 9.62%
  Population Tubulin-Different-Phenotype (%): 2.13% and 1.69%
  Total Cell Count: 568 and 208
[5]
  Population Apoptotic (%): 42.86% and 41.18%
  Population Fragmented Nuclei (%): 3.85% and 0.73%
  Population Healthy Nuclei (%): 89.27% and 86.8%
  Population Hoechst High Intensity Objects (%): 0% and 0.49%
  Population Membrane Permeable-Phenotype (%): 0.8% and 1.41%
  Population Mitochondria Different-Phenotype (%): 0.1% and 3.1%
  Population Mitotic Cells (%): 57.14% and 58.82%
  Population Normal (%): 100% and 99.51%
  Population Pyknosed Nuclei (%): 6.89% and 12.47%
  Population Tubulin-Different-Phenotype (%): 0.6% and 0.56%
  Total Cell Count: 1118 and 411
[6]
  Population Apoptotic (%): 42.39% and 63.89%
  Population Fragmented Nuclei (%): 3.71% and 1.13%
  Population Healthy Nuclei (%): 87.55% and 88.7%
  Population Hoechst High Intensity Objects (%): 0%
  Population Membrane Permeable-Phenotype (%): 0.65% and 2.23%
  Population Mitochondria Different-Phenotype (%): 0.11% and 0.96%
  Population Mitotic Cells (%): 57.61% and 36.11%
  Population Normal (%): 100%
  Population Pyknosed Nuclei (%): 8.75% and 10.17%
  Population Tubulin-Different-Phenotype (%): 1.19% and 0.64%
  Total Cell Count: 1052 and 354

## C[C@@H]1C[C@H]2[C@@H]3CCC4=CC(=O)C=C[C@]4(C)[C@@]3(F)[C@@H](O)C[C@]2(C)[C@@]1(O)C(=O)CO [DEXAMETHASONE]
[1]
  Population Apoptotic (%): 77% and 80%
  Population Fragmented Nuclei (%): 21% and 20%
  Population Healthy Nuclei (%): 70% and 75%
  Population Hoechst High Intensity Objects (%): 2% and 0%
  Population Membrane Permeable-Phenotype (%): 2% and 4%
  Population Mitochondria Different-Phenotype (%): 0% and 1%
  Population Mitotic Cells (%): 22% and 20%
  Population Normal (%): 97% and 99%
  Population Pyknosed Nuclei (%): 7% and 4%
  Population Tubulin-Different-Phenotype (%): 1% and 3%
  Total Cell Count: 238 and 124
[2]
  Population Apoptotic (%): 80% and 84%
  Population Fragmented Nuclei (%): 20% and 16%
  Population Healthy Nuclei (%): 69% and 76%
  Population Hoechst High Intensity Objects (%): 2% and 0%
  Population Membrane Permeable-Phenotype (%): 6% and 7%
  Population Mitochondria Different-Phenotype (%): 1% and 2%
  Population Mitotic Cells (%): 19% and 15%
  Population Normal (%): 97% and 100%
  Population Pyknosed Nuclei (%): 9% and 7%
  Population Tubulin-Different-Phenotype (%): 2% and 3%
  Total Cell Count: 319
[3]
  Population Apoptotic (%): 96% and 90%
  Population Fragmented Nuclei (%): 19% and 18%
  Population Healthy Nuclei (%): 71% and 73%
  Population Hoechst High Intensity Objects (%): 2%
  Population Membrane Permeable-Phenotype (%): 4% and 6%
  Population Mitochondria Different-Phenotype (%): 2% and 0%
  Population Mitotic Cells (%): 4% and 9%
  Population Normal (%): 97%
  Population Pyknosed Nuclei (%): 8% and 7%
  Population Tubulin-Different-Phenotype (%): 2% and 4%
  Total Cell Count: 288
[4]
  Population Apoptotic (%): 82% and 75%
  Population Fragmented Nuclei (%): 17% and 14%
  Population Healthy Nuclei (%): 74% and 79%
  Population Hoechst High Intensity Objects (%): 1% and 0%
  Population Membrane Permeable-Phenotype (%): 6%
  Population Mitochondria Different-Phenotype (%): 0% and 2%
  Population Mitotic Cells (%): 17% and 25%
  Population Normal (%): 98% and 99%
  Population Pyknosed Nuclei (%): 7% and 5%
  Population Tubulin-Different-Phenotype (%): 2%
  Total Cell Count: 378 and 219
[5]
  Population Apoptotic (%): 84% and 71%
  Population Fragmented Nuclei (%): 20% and 17%
  Population Healthy Nuclei (%): 72% and 74%
  Population Hoechst High Intensity Objects (%): 1% and 2%
  Population Membrane Permeable-Phenotype (%): 1% and 3%
  Population Mitochondria Different-Phenotype (%): 1% and 3%
  Population Mitotic Cells (%): 16% and 28%
  Population Normal (%): 98% and 97%
  Population Pyknosed Nuclei (%): 6% and 7%
  Population Tubulin-Different-Phenotype (%): 0% and 4%
  Total Cell Count: 391 and 186
[6]
  Population Apoptotic (%): 92% and 86%
  Population Fragmented Nuclei (%): 14% and 16%
  Population Healthy Nuclei (%): 77% and 76%
  Population Hoechst High Intensity Objects (%): 2%
  Population Membrane Permeable-Phenotype (%): 4% and 5%
  Population Mitochondria Different-Phenotype (%): 1% and 0%
  Population Mitotic Cells (%): 7% and 13%
  Population Normal (%): 97%
  Population Pyknosed Nuclei (%): 8% and 7%
  Population Tubulin-Different-Phenotype (%): 1%
  Total Cell Count: 497 and 294

## Cl.NCCc1ccc(O)c(O)c1 [DOPAMINE HYDROCHLORIDE]
[1]
  Population Apoptotic (%): 100% and 83%
  Population Fragmented Nuclei (%): 23% and 15%
  Population Healthy Nuclei (%): 67% and 72%
  Population Hoechst High Intensity Objects (%): 3% and 1%
  Population Membrane Permeable-Phenotype (%): 5% and 8%
  Population Mitochondria Different-Phenotype (%): 1% and 2%
  Population Mitotic Cells (%): 0% and 16%
  Population Normal (%): 96% and 98%
  Population Pyknosed Nuclei (%): 9% and 11%
  Population Tubulin-Different-Phenotype (%): 2% and 5%
  Total Cell Count: 237 and 104
[2]
  Population Apoptotic (%): 80% and 75%
  Population Fragmented Nuclei (%): 21% and 18%
  Population Healthy Nuclei (%): 65% and 76%
  Population Hoechst High Intensity Objects (%): 3% and 0%
  Population Membrane Permeable-Phenotype (%): 2% and 4%
  Population Mitochondria Different-Phenotype (%): 1%
  Population Mitotic Cells (%): 20% and 25%
  Population Normal (%): 96% and 100%
  Population Pyknosed Nuclei (%): 12% and 4%
  Population Tubulin-Different-Phenotype (%): 1%
  Total Cell Count: 204 and 95
[3]
  Population Apoptotic (%): 90% and 80%
  Population Fragmented Nuclei (%): 18% and 14%
  Population Healthy Nuclei (%): 69% and 77%
  Population Hoechst High Intensity Objects (%): 4% and 1%
  Population Membrane Permeable-Phenotype (%): 7% and 4%
  Population Mitochondria Different-Phenotype (%): 2% and 1%
  Population Mitotic Cells (%): 10% and 20%
  Population Normal (%): 95% and 98%
  Population Pyknosed Nuclei (%): 11% and 7%
  Population Tubulin-Different-Phenotype (%): 5% and 2%
  Total Cell Count: 263 and 132
[4]
  Population Apoptotic (%): 92% and 87%
  Population Fragmented Nuclei (%): 18% and 15%
  Population Healthy Nuclei (%): 70% and 77%
  Population Hoechst High Intensity Objects (%): 2% and 0%
  Population Membrane Permeable-Phenotype (%): 4% and 1%
  Population Mitochondria Different-Phenotype (%): 0%
  Population Mitotic Cells (%): 8% and 12%
  Population Normal (%): 97% and 99%
  Population Pyknosed Nuclei (%): 10% and 7%
  Population Tubulin-Different-Phenotype (%): 1%
  Total Cell Count: 245 and 111
[5]
  Population Apoptotic (%): 90% and 89%
  Population Fragmented Nuclei (%): 17% and 14%
  Population Healthy Nuclei (%): 70% and 73%
  Population Hoechst High Intensity Objects (%): 2%
  Population Membrane Permeable-Phenotype (%): 5% and 7%
  Population Mitochondria Different-Phenotype (%): 3% and 4%
  Population Mitotic Cells (%): 9% and 10%
  Population Normal (%): 97%
  Population Pyknosed Nuclei (%): 11%
  Population Tubulin-Different-Phenotype (%): 4% and 3%
  Total Cell Count: 363 and 172
[6]
  Population Apoptotic (%): 85% and 100%
  Population Fragmented Nuclei (%): 18% and 14%
  Population Healthy Nuclei (%): 66% and 76%
  Population Hoechst High Intensity Objects (%): 2% and 1%
  Population Membrane Permeable-Phenotype (%): 7% and 2%
  Population Mitochondria Different-Phenotype (%): 3% and 2%
  Population Mitotic Cells (%): 14% and 0%
  Population Normal (%): 97% and 98%
  Population Pyknosed Nuclei (%): 14% and 8%
  Population Tubulin-Different-Phenotype (%): 5% and 2%
  Total Cell Count: 338 and 179
